Measured values pooled from the literature.
Each line is one published result; the experiments were not run side by side. In brackets after ≈: the same amount, converted by molar mass.
Effect on: microbial growth

SMILES | organism | assay | test system | setting | MIC
N#Cc1ccc(/C=C/c2nc3ccncc3c(=O)n2-c2cccc(O)c2)cc1 | Enterococcus faecium | broth dilution | NCTC7171 | – | 128 µg/mL (≈ 349 µM)
C[C@@H](O)[C@H]1C(=O)N2C(C(=O)O)=C(S[C@@H]3CN[C@H](C(=O)N(C)C)C3)[C@H](C)[C@H]12 | Citrobacter freundii | broth dilution | – | clinical isolate | > 64 µg/mL
C[N+](C)(C)CCCc1ccc(Oc2ccc(-c3noc(-c4ccc(O)cc4)n3)cc2)cc1.[I-] | Enterococcus faecium | broth dilution | – | 24 h | 16 µg/mL
CC(C)Oc1c(NC(=O)c2ccc(NC(=O)[C@H](CC(N)=O)NC(=O)c3ccc(NC(=O)c4ccc(C#N)cn4)cc3)cc2)ccc(C(=O)Nc2ccc(C(=O)O)cc2)c1O | Citrobacter freundii | – | DSM30039 | – | ≤ 0.03 µg/mL
O=C(O)c1cn(C2CC2)c2cc(N3CCNCC3)c(F)cc2c1=O | Mycobacterium intracellulare | broth dilution | ATCC23068 | – | 0.63 µg/mL (≈ 1.9 µM)
O=C(O)c1cccc(-n2c(/C=C/c3ccc(F)c(F)c3)nc3ccccc3c2=O)c1 | Enterococcus faecium | broth dilution | NCTC7171 | – | > 128 µg/mL
Nc1ccc(-c2nc(-c3ccc(Oc4ccccc4)cc3)no2)cc1 | Enterococcus faecium | broth dilution | – | 24 h | > 32 µg/mL
O=C(O)c1cn(C2CC2)c2cc(N3CCNCC3)c(F)cc2c1=O | Citrobacter freundii | – | DSM30039 | – | ≤ 0.03 µg/mL
O=C(O)CCc1cccc(Oc2ccc(-c3noc(-c4ccc(O)cc4)n3)cc2)c1 | Enterococcus faecium | broth dilution | – | 24 h | > 32 µg/mL
O=C(O)c1cccc(-n2c(/C=C/c3ccc(F)cc3)nc3ccncc3c2=O)c1 | Enterococcus faecium | broth dilution | NCTC7171 | – | > 128 µg/mL
O=C(O)Cc1ccc(Oc2ccc(-c3noc(-c4ccc(O)cc4)n3)cc2)cc1 | Enterococcus faecium | broth dilution | – | 24 h | > 32 µg/mL
CC(C)Oc1c(NC(=O)c2ccc(NC(=O)[C@H](CC(N)=O)NC(=O)c3ccc(NC(=O)c4ccc(C#N)s4)cc3)cc2)ccc(C(=O)Nc2ccc(C(=O)O)cc2)c1O | Citrobacter freundii | – | DSM30039 | – | ≤ 0.03 µg/mL
O=C(O)Cc1ccccc1Oc1ccc(-c2noc(-c3ccc(O)cc3)n2)cc1 | Enterococcus faecium | broth dilution | – | 24 h | > 32 µg/mL
CC(C)Oc1c(NC(=O)c2ccc(NC(=O)[C@H](CC(N)=O)NC(=O)c3ccc(NC(=O)c4ccc(C#N)cc4)cc3)cc2)ccc(C(=O)Nc2ccc(C(=O)O)cc2)c1O | Citrobacter freundii | – | DSM30039 | – | ≤ 0.03 µg/mL
COC(=O)CCNC(=O)c1cccc(-n2c(/C=C/c3ccc(C#N)cc3)nc3ccccc3c2=O)c1 | Enterococcus faecium | broth dilution | NCTC7171 | – | > 128 µg/mL
